These results are taken from paper PMC11229370 (Nucleic Acids Research, 2024).

Experiment [1] has as its target T1, BtProRS1 (Bacillus thuringiensis, UniProt Q6HEZ6).
T1 sequence (Q6HEZ6 1-566): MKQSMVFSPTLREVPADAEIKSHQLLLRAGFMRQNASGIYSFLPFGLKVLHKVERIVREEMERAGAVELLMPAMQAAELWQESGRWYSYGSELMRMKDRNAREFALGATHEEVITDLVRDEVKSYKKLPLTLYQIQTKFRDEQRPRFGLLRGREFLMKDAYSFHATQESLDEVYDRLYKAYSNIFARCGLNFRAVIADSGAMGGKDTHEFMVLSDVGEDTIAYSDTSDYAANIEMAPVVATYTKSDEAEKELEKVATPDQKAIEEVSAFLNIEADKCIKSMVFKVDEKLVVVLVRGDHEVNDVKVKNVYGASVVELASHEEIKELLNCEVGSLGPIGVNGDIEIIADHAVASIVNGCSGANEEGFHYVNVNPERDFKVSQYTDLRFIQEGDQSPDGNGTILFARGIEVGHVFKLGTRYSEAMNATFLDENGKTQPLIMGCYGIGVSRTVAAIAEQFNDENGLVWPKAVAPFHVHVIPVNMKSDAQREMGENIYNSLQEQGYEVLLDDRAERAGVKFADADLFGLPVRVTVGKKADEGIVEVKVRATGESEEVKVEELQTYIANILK
Description: HF inhibition assay. Type of experiment: biochemical. In a few lines: (§1)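 Purified His6-tagged enzyme (100 nM final) was mixed with test compound (0.1 nM–10 μM) in 50 μl aminoacylation buffer. Incubation was 10 min at 30°C, with TCA-filter scintillation counting. Relative activity is rate with inhibitor over rate without, and curves were fitted per enzyme.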

The target in experiment [2] is T2, BtProRS2 (Bacillus thuringiensis, UniProt Q6HNZ7).
T2 sequence (Q6HNZ7 1-476): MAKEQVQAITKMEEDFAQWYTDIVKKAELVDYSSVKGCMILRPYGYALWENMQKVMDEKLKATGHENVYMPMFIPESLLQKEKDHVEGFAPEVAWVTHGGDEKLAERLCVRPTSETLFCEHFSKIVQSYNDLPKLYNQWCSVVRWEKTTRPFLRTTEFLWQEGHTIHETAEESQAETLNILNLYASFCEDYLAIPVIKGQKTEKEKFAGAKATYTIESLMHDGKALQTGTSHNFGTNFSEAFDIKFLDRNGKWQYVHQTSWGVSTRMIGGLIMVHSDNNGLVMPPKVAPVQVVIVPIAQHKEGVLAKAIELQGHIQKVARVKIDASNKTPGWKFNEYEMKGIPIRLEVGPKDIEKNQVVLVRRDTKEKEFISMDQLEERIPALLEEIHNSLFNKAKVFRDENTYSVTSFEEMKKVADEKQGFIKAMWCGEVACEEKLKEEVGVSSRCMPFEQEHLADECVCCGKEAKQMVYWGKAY
Description: HF inhibition assay. It counts as biochemical. In a few lines: as §1

In experiment [3] the test system is total cellular extracts of B. thuringiensis. The experiment is described as follows: HF inhibition assay with total cellular extracts. Type of experiment: biochemical, Bacillus thuringiensis. The note with it: 3 μg of total cellular extracts in 50-μl aminoacylation buffer, 30°C, 10 min. In a few lines: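 B. thuringiensis ATCC 13367 was grown 24 h at 30°C in LB with shaking, PBS-washed, glass-bead lysed on ice in HEPES pH 7.2 buffer with protease inhibitors, and cleared. Extract (3 μg) was incubated with test compound (0.1 nM–10 μM) 10 min at 30°C; [3H]-proline charging of tRNA^Pro was filter-counted. Relative activity curves were fitted using the individual-enzyme curves to give the ProRS1 activity proportion.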

The subject of the next experiment is P. falciparum ProRS. The note with it: cited from earlier work.
Another experiment concerns T. gondii ProRS. The note with it: cited from earlier work.
In experiment [4] the test system is P-type ProRS (such as Pseudomonas aeruginosa ProRS). The note with it: cited from earlier work.
In experiment [5] the target is T1, BtProRS1. Description: Aminoacylation after pretreatment of the enzyme with H2O2, DTT, urea or GnHCl. It counts as biochemical. A digest of the protocol:
(§2)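 Purified His6-tagged enzymes were expressed in E. coli BL21-CodonPlus(DE3) and purified by Ni-NTA. Enzymes at 1000 nM were pretreated 10 min at 20°C with H2O2 (0–32 mM), DTT (0–80 mM), urea (0–3200 mM) or GnHCl (0–3200 mM). They were then diluted to 100 nM final in buffer with 4 mM ATP, 10 μM transcribed tRNA^Pro and 21.13 μM [3H]-proline, run 10 min at 30°C, with TCA filter counting; three independent experiments.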

Experiment [6] concerns the target T2, BtProRS2. The description is as above. It counts as biochemical. In a few lines:
as §2

Each structure is given as a SMILES string. Where only a bound is given, the exact number is not on record here.

Regarding `O=C(CC1NCCCC1O)Cn1cnc2cc(Br)c(Cl)cc2c1=O` (stereo not drawn) [HF, halofuginone], the concentration for half-maximal inhibition (IC50) was 0.68 µM at BtProRS1 [1]; 0.17 µM against BtProRS2 [2]; about 0.4 µM in experiment [3]; 0.009 µM with P. falciparum ProRS; 0.00541 µM in the experiment with T. gondii ProRS. Moreover, the “IC50 for BtProRS2 lower than that for BtProRS1” value at BtProRS2 [2] (ratio of IC50 BtProRS1 to BtProRS2) is 4 fold. Also, the “less effective against a P-type ProRS than against E-type ProRS” value in experiment [4] is recorded as about 100 fold.
Consider `O[C@@H](CS)[C@@H](O)CS` (racemic) [DTT, Dithiothreitol], for which the 50% inhibitory concentration (IC50) on BtProRS1 [5] is 27000 µM; on BtProRS2 [6], over 80000 µM.
